# Rows were chosen to be rich in hits. Some 2% of all compounds tested hit in one or more screens of this group.
# FLuc inh counter: counter-screen for luciferase assay inhibitors: firefly luciferase inhibition. inhibition, % at 10 µM. actives 1.5% (n = 200,000). P08659. ATPLite firefly luciferase biochemical luminescence, 10 min;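 active = inhibition above about 50% when tested at 10 µM, limit read from the data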
# Target sequence (P08659 whole entry, looked up): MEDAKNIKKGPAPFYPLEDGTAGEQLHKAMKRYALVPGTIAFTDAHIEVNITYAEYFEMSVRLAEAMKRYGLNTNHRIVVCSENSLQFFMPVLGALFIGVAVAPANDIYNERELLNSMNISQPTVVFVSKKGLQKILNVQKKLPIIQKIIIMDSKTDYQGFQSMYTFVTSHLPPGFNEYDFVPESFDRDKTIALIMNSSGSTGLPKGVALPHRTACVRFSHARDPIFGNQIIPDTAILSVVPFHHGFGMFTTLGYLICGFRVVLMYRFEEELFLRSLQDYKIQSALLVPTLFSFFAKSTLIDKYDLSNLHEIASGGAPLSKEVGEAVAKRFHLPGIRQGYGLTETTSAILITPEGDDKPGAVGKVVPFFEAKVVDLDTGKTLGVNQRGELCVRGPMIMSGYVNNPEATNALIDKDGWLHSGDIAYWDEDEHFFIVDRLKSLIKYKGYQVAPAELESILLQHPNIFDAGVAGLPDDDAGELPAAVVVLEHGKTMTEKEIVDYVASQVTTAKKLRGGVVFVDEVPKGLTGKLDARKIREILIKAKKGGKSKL
# FLuc act counter: firefly luciferase counter-screen for stimulation assays; P08659; ATPlite luciferase biochemical, luminescence, 10 min; 0 = ATP-free wells, 1 = DMSO control; activation factor at 10 µM; 200,000 tested, under 10 active;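 active = luciferase activation factor, scaled between plate controls, of at least 2 with compound at 10 µM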
#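 assay system = Luciferase/luciferin detection reagent, cell-free biochemical luciferase assay | also added = ATP substrate | times = 10 min post-reagent at room temperature | measured by = luminescence from luciferase reaction | measure = luciferase activation, seen as luminescence increase over controls | benchmarks = low control with PBS replacing ATP, high control enzyme plus ATP without compound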
# TRAIL sens C8: sensitizes caspase-8 expressing cells to TRAIL; inhibition (viability loss, TRAIL sensitization), % at 10 µM; actives 1% (n = 360,000); NB7+C8 cells + TRAIL, ATPlite viability luminescence; AID 624354;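 active = compounds causing at least 50% loss of cell viability in the single-dose screen, relative to plate controls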
# HSP90 refold inh: blocks HSP90-mediated luciferase refolding in reticulocyte lysate | Rabbit reticulocyte lysate, luciferase refolding luminescence, 3 h | inhibition, % at 5.6 µM | actives 0.91% (n = 290,000);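 active = inhibition above the screen-wide mean plus 3 SD, computed separately per campaign, cut at about 16% in these data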;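 also: 0% = DMSO wells and 100% = 60 µM geldanamycin wells; inhibitors lower the luminescence because luciferase stays unfolded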
# PPC-1+TRAIL kill: compounds killing PPC-1 cancer cells with TRAIL present (potentiator screen, no TRAIL-free arm) | AID 1443 | PPC-1 cells + TRAIL, ATPLite viability luminescence | actives 0.41% (n = 220,000) | cell killing (% activity), % at 4 µM or 5 µM;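 active = cell killing above 50% in the first pass at 4 µM, then a duplicate retest at 5 µM averaging 50% or more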;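 also: plate controls were cells with TRAIL plus DMSO for no effect and medium-only wells lacking cells for full effect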
# * hit, by the source's call; . = not tested or not shown.
SMILES,FLuc inh counter,FLuc act counter,TRAIL sens C8,HSP90 refold inh,PPC-1+TRAIL kill
O=C(/C=C/c1ccc2c(c1)OCO2)c1ccc[nH]1,76*,0.2,25,7,25
COc1cccc(CNCc2ccccc2Br)c1OC,.,.,2,-2,.
CC[C@H](C)[C@@H]1OC(=O)[C@@H](C)[C@@H](CC)NC(=O)[C@H](C)N(C)C(=O)C(C)(C)C(=O)C(C)NC(=O)[C@H](Cc2ccccc2)N(C)C(=O)[C@H](C(C)C)N(C)C(=O)CNC(=O)[C@H](CC(C)C)N(C)C(=O)CNC1=O (stereo partly drawn),.,.,60*,.,.
Cc1ccc(C(=O)O)cc1NC(=O)CCc1c(C)noc1C,.,.,7,.,.
C=CCNc1nc(-c2cc3ccccc3o2)cs1,76*,0.2,50,1,17
COc1ccc(C(=O)O/N=C(\C)c2ccccc2)cc1,90*,0.1,8,0,7
O=C(/C=C/c1cccs1)Nc1cccc(NC(=O)/C=C/c2cccs2)n1,60*,0.4,73*,6,28
C/C(=N\OC(=O)c1ccc(F)cc1)c1ccc(F)c(F)c1,.,.,-1,4,11
CCCCc1nc(C(N)=O)c2[nH]c(=O)n(-c3ccc(OCC)cc3)c2n1,.,.,-2,-2,.
CCOc1ccccc1/C=N/Nc1ccnc(=O)[nH]1,.,.,1,-1,.
Cc1c(C(=O)Nc2ccccc2)cnn1-c1ccccc1,.,.,36,.,.
Cn1ccc(C(=O)N/N=C/c2cccnc2)n1,.,.,-17,-3,.
COc1ccc(C2CC(c3c(O)cc(C)oc3=O)=NCCS2)c(OC)c1 (stereo not drawn),38,0.6,78*,-3,20
Cc1ccc2nc(N(CCN(C)C)C(=O)C3CCN(S(=O)(=O)c4cccs4)CC3)sc2c1,.,.,-16,.,.
CCOC(=O)Cc1csc(NC(=O)/C=C\c2ccccc2)n1,59*,0.4,24,1,20
c1ccc(-c2cn3nc4c(nc3n2)CCCC4)cc1,86*,0.1,36,5,7
CC(=O)NC1(c2ccccc2)CCN(CC(=O)N2CCC(C)CC2)CC1,-5,1,-1,1,-2
CCS(=O)(=O)c1ncc(Cl)c(C(=O)Nc2ccc(C)cc2)n1,.,.,84*,-3,.
CN(C)CCCNc1c2c(nc3ccccc13)CCC2,.,.,-6,0,.
COc1cccc(COCC(O)Cn2cnc3cc(C)c(C)cc32)c1 (stereo not drawn),-7,1.1,19,5,22
O=C(Nc1ccccc1Cl)C(=O)c1cn(CC(=O)N2CCOCC2)c2ccccc12,.,.,54*,-2,.
O=C(c1ccc2nc(N3CCCCC3)sc2c1)N1CCN(Cc2ccc3c(c2)OCO3)CC1,-8,1.1,0,31*,13
CC(C)Cc1nnc(NC(=O)c2ccc(N3CCCC3=O)cc2)s1,.,.,-7,.,.
Cc1cc(C)cc(N(CCC#N)C(=O)COC(=O)C2CCN(S(=O)(=O)c3ccc(C)c(C)c3)CC2)c1,.,.,-19,.,.
O=C(OCc1ccccc1)N(CCCCN(CCCNCc1ccccc1)C(=O)OCc1ccccc1)CCCNCc1ccccc1,.,.,96*,.,.
SMILES,FLuc inh counter,FLuc act counter,TRAIL sens C8,HSP90 refold inh,PPC-1+TRAIL kill
CCC1([N+](=O)[O-])COC(c2ccc(OC)cc2)OC1 (stereo not drawn),.,.,-4,.,.
O=C(N/N=C\c1ccccn1)c1ccccc1O,69*,0.3,18,6,16
COc1ccc(/C=C/C(=O)C2C(=O)C=C(C)OC2=O)cc1O (stereo not drawn),83*,0.2,45,1,25
c1ccc(CSc2ccc(-c3ccco3)nn2)cc1,83*,0.2,59*,-1,26
CN(C)C(=O)c1ccc(NC(=O)c2ccc(-c3ccc(Cl)cc3)o2)cc1,.,.,7,.,.
c1ccc(-c2nnc(-c3ccccc3)o2)cc1,41,0.6,14,-1,6
N/C(=N\OC(=O)COc1ccc(Br)cc1Cl)c1ccccn1,39,0.6,66*,14,38
Cn1c(NC(=O)c2cc(-c3ccc4c(c3)OCO4)nc3ccccc23)cc(=O)n(C)c1=O,72*,0.3,38,2,41
Cc1ccnc(NC(=O)Nc2ccc(F)cc2)c1,45,0.6,14,-1,33
COc1cc2c3nnc(-c4ccc(F)cc4)c-3cn(Cc3ccccc3)c2cc1OC,-6,1.1,67*,0,28
Cc1ccc2nc(-c3cc(N)cc(N)c3)oc2c1,94*,0.1,76*,15,28
COc1ccccc1/C=C1\Cc2ccccc2C1=O,.,.,5,0,11
COc1cc(SC#N)ccc1N=Cc1c(C)[nH]n(-c2ccc(Cl)cc2)c1=O,1,1,68*,9,25
Nc1[nH]c(N=NC(=O)c2ccccc2O)c2ccccc12,85*,0.1,72*,-1,46
C=CCN(c1ccccc1)S(=O)(=O)c1cccc(C(=O)N(CC)CC(=O)Nc2c(F)cccc2F)c1,.,.,11,-1,.
COc1cc(/C=N/NC(=S)N/N=C/c2cc(OC)c(OC)c(OC)c2)cc(OC)c1OC,68*,0.3,16,3,-1
CCc1cc2c(=O)c(-c3ccc4c(c3)OCCO4)coc2c(CN2CCCCC2C)c1O (stereo not drawn),33,0.7,12,4,15
CC(C)c1ccc(NC(=O)Nc2nc(C(N)c3ccccc3Cl)cs2)cc1 (stereo not drawn),.,.,23,.,.
O=C(Nc1sc2c(c1C(=O)O)CCCC2)c1cccs1,38,0.6,8,-2,-26
Cc1cc(/C=C\c2ccccc2)nc2ccccc12,68*,0.3,47,3,32
Cc1ccc2c(c1)-c1nc3ccccc3cc1C2=NC1CCCCC1,5,0.9,51*,3,25
CCCCC(CC)CN=C(N)NC(N)=NCCCCCCN=C(N)NC(N)=NCC(CC)CCCC (stereo not drawn),.,.,95*,.,.
CCCN1C=CC(=C/C=C(\C#N)C(=O)OCC)C=C1,58*,0.4,.,-3,31
O=C(/C=C/c1ccc2c(c1)OCO2)c1ccc(F)cc1,48,0.5,19,-3,6
C(=N\Nc1nc2ccccc2[nH]1)/c1cccs1,68*,0.3,5,-4,27
CCOc1ncccc1C(=O)OCC(=O)Nc1ccc(-c2nc3ccc(C)cc3s2)cc1,21,0.8,75*,0,38
Nc1nc(N)c2cc(S(=O)(=O)c3cccc(C(F)(F)F)c3)ccc2n1,.,.,73*,.,.
CCc1ccc(OC(=O)c2ccn(CC)n2)cc1,75*,0.2,28,1,-27

# From PubChem
